Active and inactive are the calls of the source. The rule behind the calls is not given here.
Experiments:
[1] = Toxicity in mouse at 300 mg/kg administered as single dose and measured for 14 days; assay type: organism-based; settings: in vivo, 336 h, time 14 day
Outline: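 Acute oral toxicity study. At day 14 the animals were euthanized, and kidneys, liver and spleen were weighed and inspected macroscopically.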

[2] = test system: Mycobacterium tuberculosis; assay: Bacteriostatic activity in Mycobacterium tuberculosis H37Rv ATCC 27294 infected in CF-1 mouse assessed as reduction in bacterial growth in lungs at 300 to 450 uM/kg, po administered daily for 14 days starting from 7 days post infection; assay type: functional, organism-based; settings: dose 300-450 µM/Kg, time 14.0 day
Outline: (§1)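 Mice treated by gavage from 7 days post-infection for 14 days, daily, at 300 or 450 μM/kg. Lungs and spleen homogenized in saline and plated for CFU. Comparisons are against vehicle and early-control groups.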

[3] = test system: Mycobacterium tuberculosis; assay: Antibacterial activity against Mycobacterium tuberculosis H37Rv ATCC 27294 infected in CF-1 mouse assessed as reversal of bacterial growth in spleen at 300 to 450 uM/kg, po administered daily for 14 days starting from 7 days post infection; assay type: functional, organism-based; settings: dose 300-450 µM/Kg, time 14.0 day; outline: as §1
[4] = target: T1, Enoyl-[acyl-carrier-protein] reductase [NADH] (Mycobacterium tuberculosis, UniProt P9WGR1); assay: Binding affinity to Mycobacterium tuberculosis InhA assessed as dissociation constant at 250 uM at 15 degreeC in presence of NADH by fluorescence spectroscopy
T1 sequence (P9WGR1 whole entry): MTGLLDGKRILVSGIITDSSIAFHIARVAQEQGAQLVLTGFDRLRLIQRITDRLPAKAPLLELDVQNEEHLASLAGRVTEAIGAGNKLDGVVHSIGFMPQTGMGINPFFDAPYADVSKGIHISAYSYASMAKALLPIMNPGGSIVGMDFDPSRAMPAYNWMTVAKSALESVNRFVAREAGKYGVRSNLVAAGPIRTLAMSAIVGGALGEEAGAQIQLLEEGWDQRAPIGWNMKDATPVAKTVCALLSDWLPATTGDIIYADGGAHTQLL
Outline: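 Titration of pre-formed MtInhA:NADH complex (2 mL of 3 μM enzyme with 20 μM NADH), adding microliter aliquots of 250 μM ligand stock with dilution kept ≤1%. Intrinsic fluorescence read at 295 nm excitation, 310–500 nm emission. Temperatures 15, 20, 25 and 30 °C. KD is fitted to a hyperbolic isotherm. ΔH°, ΔS° and ΔG° come from van't Hoff analysis of KD across temperatures.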

[5] = Toxicity in CF-1 mouse assessed as reduction in body weight at 300 uM/kg, po administered daily for 14 days; assay type: organism-based; settings: in vivo, 336 h, time 14 day
Outline: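 Mice were infected with M. tuberculosis H37Rv. From 7 days after infection, test and reference drugs were given daily by oral gavage for 14 days, with a vehicle-only group. Body weight was followed over the course of the experiment.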

[6] = Toxicity in mouse assessed as effect on lung weight at 300 mg/kg administered as single dose and measured for 14 days; assay type: organism-based; settings: in vivo, 336 h, time 14 day

For Cc1cc(Nc2ccc(N3CCCCC3)cc2)c2cc(Br)ccc2n1, the Activity [1] was “Non-Toxic”, the Activity [2] was “Active” and the Activity [3] was “inactive”. The Kd [4] was 280 nM, the Activity [5] was “Non-Toxic” and the Activity [6] was “Non-Toxic”.

From ChEMBL document CHEMBL5385869, “Novel 4-aminoquinolines: Synthesis, inhibition of the Mycobacterium tuberculosis enoyl-acyl carrier protein reductase, antitubercular activity, SAR, and preclinical evaluation” (Eur J Med Chem, 2023)
